Assay results from ChEMBL document CHEMBL5661979, “Pharmacological inhibition of BMK1 suppresses tumor growth through promyelocytic leukemia protein” (Cancer Cell, 2010).

Tests used:
Ephrin type-B receptor 4 = Ephrin type-B receptor 4 (Homo sapiens, UniProt P54760); assay: Inhibition of EphB4 in human HeLa cells lysate pre incubated for 15 mins followed by ATP acyl phosphate probe addition and measured after 10 mins by LC-MS/MS analysis; assay type: subcellular
[1] = molecular target: Dual specificity mitogen-activated protein kinase kinase 6 (Homo sapiens, UniProt P52564); assay: Inhibition of MAP2K6 in human HeLa cells lysate pre incubated for 15 mins followed by ATP acyl phosphate probe addition and measured after 10 mins by LC-MS/MS analysis; assay type: subcellular
[2] = molecular target: Ribosomal protein S6 kinase alpha-3 (Homo sapiens, UniProt P51812); assay: Inhibition of RSK2 in human HeLa cells lysate pre incubated for 15 mins followed by ATP acyl phosphate probe addition and measured after 10 mins by LC-MS/MS analysis; assay type: subcellular
[3] = molecular target: Ribosomal protein S6 kinase alpha-1 (Homo sapiens, UniProt Q15418); assay: Inhibition of RSK1 domain 1 in human HeLa cells lysate pre incubated for 15 mins followed by ADP acyl phosphate probe addition and measured after 10 mins by LC-MS/MS analysis; assay type: subcellular
[4] = Clearance in Sprague-Dawley rat at 2 mg/kg, po measured up to 8 hrs by LC-MS/MS analysis; assay type: ADME, organism-based; conditions: in vivo
How it was run: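 Sprague-Dawley rats given one intravenous dose or one oral dose of 2 mg/kg. Plasma drug concentrations were followed over time, with samples taken out to 8 hr after dosing. PK parameters (clearance, volume of distribution, half-life, oral bioavailability, Cmax) were calculated from these concentration–time data.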

[5] = molecular target: T1, Serine/threonine-protein kinase Nek9 (Homo sapiens) (UniProt Q8TD19); assay: Inhibition of NEK9 in human HeLa cells lysate at 50 uM pre incubated for 15 mins followed by ADP acyl phosphate probe addition and measured after 10 mins by LC-MS/MS analysis relative to control; assay type: subcellular; conditions: time 25.0 min
T1 sequence (whole entry): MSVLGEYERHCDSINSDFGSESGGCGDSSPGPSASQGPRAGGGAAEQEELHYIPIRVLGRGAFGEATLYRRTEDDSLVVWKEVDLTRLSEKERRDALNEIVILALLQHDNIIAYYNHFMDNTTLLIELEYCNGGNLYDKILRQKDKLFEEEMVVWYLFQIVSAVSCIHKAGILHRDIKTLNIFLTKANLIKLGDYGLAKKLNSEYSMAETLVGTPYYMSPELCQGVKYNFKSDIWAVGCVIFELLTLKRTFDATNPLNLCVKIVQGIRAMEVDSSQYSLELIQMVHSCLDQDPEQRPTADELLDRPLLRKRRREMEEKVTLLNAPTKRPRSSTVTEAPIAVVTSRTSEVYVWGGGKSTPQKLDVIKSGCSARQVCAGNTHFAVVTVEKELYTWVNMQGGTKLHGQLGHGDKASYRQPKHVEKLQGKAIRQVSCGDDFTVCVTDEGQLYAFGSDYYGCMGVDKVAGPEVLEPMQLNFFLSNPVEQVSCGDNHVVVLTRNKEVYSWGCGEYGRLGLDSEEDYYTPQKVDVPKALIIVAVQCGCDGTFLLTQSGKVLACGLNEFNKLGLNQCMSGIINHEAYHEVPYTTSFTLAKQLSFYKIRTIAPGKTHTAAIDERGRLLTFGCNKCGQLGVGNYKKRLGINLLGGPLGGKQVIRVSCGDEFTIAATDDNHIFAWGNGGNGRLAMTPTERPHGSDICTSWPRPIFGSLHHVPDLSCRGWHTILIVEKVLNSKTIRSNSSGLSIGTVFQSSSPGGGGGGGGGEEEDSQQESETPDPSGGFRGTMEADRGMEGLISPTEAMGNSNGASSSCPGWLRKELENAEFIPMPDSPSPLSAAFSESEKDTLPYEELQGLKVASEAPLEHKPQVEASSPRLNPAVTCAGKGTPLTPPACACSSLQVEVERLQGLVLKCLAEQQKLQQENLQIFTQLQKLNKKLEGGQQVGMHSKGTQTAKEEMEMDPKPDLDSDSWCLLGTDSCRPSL

[6] = molecular target: Serine/threonine-protein kinase Nek7 (Homo sapiens, UniProt Q8TDX7); assay: Inhibition of NEK7 in human HeLa cells lysate at 50 uM pre incubated for 15 mins followed by ADP acyl phosphate probe addition and measured after 10 mins by LC-MS/MS analysis relative to control; assay type: subcellular; conditions: time 25.0 min
[7] = molecular target: T2, STE20-related kinase adapter protein beta (Homo sapiens) (UniProt Q9C0K7); assay: Inhibition of ALS2CR2 in human HeLa cells lysate at 10 uM pre incubated for 15 mins followed by ADP acyl phosphate probe addition and measured after 10 mins by LC-MS/MS analysis relative to control; assay type: subcellular; conditions: time 25.0 min
T2 sequence (whole entry): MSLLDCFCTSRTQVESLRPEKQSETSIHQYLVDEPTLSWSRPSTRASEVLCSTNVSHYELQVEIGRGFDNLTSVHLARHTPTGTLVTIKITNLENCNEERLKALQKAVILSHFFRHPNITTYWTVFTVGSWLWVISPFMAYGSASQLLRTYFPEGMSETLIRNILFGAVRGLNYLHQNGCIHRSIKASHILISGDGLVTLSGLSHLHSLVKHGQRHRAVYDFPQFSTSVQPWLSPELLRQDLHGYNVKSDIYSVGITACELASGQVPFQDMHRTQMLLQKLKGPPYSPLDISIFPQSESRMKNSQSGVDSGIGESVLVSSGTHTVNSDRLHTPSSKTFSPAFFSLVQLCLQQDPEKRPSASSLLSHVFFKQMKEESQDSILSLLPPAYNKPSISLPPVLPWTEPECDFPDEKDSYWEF
How it was run: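 HeLa cell lysates (5 mg/mL total protein) were preincubated with inhibitor at 0, 0.8, 2, 10 or 50 μM for 15 min. ATP or ADP acylphosphate probe was then added (5 μM final) for 10 min, and reactions were stopped with urea. Up to four fragment ions per kinase probe-peptide were quantified by targeted MS. % inhibition was taken relative to untreated lysate. Run in duplicate.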

[8] = molecular target: MAP/microtubule affinity-regulating kinase 3 (Homo sapiens, UniProt P27448); assay: Inhibition of MARK3 in human HeLa cells lysate at 10 uM pre incubated for 15 mins followed by ADP acyl phosphate probe addition and measured after 10 mins by LC-MS/MS analysis relative to control; assay type: subcellular; conditions: time 25.0 min
[9] = molecular target: Phosphatidylinositol 4-kinase beta (Homo sapiens, UniProt Q9UBF8); assay: Inhibition of PIK4CB in human HeLa cells lysate at 50 uM pre incubated for 15 mins followed by ATP acyl phosphate probe addition and measured after 10 mins by LC-MS/MS analysis relative to control; assay type: subcellular; conditions: time 25.0 min
[10] = molecular target: Casein kinase I isoform alpha (Homo sapiens, UniProt P48729); assay: Inhibition of CK1alpha in human HeLa cells lysate at 50 uM pre incubated for 15 mins followed by ATP acyl phosphate probe addition and measured after 10 mins by LC-MS/MS analysis relative to control; assay type: subcellular; conditions: time 25.0 min
[11] = molecular target: Mitogen-activated protein kinase kinase kinase 11 (Homo sapiens, UniProt Q16584); assay: Inhibition of MLK3 in human HeLa cells lysate at 50 uM pre incubated for 15 mins followed by ATP acyl phosphate probe addition and measured after 10 mins by LC-MS/MS analysis relative to control; assay type: subcellular; conditions: time 25.0 min
[12] = molecular target: Mitogen-activated protein kinase 14 (Homo sapiens, UniProt Q16539); assay: Inhibition of P38alpha interaction site in human HeLa cells lysate at 10 uM pre incubated for 15 mins followed by ATP acyl phosphate probe addition and measured after 10 mins by LC-MS/MS analysis relative to control; assay type: subcellular; conditions: time 25.0 min
Chain of Mitogen-activated protein kinase 14 (Q16539 whole entry): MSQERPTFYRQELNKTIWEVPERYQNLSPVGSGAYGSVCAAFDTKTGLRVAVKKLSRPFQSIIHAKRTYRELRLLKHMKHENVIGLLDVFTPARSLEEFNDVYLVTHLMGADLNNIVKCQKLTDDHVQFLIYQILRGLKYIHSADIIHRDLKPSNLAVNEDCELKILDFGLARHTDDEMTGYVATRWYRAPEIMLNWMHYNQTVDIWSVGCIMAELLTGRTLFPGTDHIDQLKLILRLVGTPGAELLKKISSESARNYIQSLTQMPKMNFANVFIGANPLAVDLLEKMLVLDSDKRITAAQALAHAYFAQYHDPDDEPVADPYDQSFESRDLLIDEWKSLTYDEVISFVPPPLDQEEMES

Chain of Phosphatidylinositol 4-kinase beta (Q9UBF8 2-816 limits assumed): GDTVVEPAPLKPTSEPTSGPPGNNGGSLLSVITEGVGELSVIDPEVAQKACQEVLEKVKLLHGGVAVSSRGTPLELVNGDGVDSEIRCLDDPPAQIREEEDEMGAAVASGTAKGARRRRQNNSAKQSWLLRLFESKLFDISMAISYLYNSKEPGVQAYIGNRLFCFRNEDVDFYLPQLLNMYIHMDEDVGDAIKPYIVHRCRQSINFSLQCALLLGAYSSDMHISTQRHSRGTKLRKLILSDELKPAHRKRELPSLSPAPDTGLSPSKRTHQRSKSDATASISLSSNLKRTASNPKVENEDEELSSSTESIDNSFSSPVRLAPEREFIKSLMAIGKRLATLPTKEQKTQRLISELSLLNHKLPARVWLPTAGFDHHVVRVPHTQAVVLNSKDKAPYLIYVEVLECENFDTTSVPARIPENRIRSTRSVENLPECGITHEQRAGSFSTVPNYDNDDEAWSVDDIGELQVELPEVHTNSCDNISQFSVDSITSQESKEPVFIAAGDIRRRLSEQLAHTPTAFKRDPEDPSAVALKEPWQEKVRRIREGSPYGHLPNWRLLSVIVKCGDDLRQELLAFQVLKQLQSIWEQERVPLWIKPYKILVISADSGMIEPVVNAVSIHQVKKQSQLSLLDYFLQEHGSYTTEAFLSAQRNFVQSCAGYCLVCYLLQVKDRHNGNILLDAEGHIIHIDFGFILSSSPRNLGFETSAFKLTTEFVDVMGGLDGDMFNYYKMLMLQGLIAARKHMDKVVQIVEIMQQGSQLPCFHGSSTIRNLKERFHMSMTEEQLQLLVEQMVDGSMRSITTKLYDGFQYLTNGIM
Chain of Casein kinase I isoform alpha (P48729 2-337 limits assumed): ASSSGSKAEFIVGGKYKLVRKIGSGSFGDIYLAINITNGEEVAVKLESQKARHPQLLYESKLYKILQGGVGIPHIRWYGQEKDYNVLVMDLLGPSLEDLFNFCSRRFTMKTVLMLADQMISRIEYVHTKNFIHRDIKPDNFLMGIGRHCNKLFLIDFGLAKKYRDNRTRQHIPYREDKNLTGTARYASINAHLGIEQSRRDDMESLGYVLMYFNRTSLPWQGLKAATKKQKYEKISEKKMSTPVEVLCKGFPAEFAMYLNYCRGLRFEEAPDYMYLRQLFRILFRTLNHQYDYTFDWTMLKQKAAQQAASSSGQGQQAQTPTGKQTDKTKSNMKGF
Chain of MAP/microtubule affinity-regulating kinase 3 (P27448 whole entry, looked up): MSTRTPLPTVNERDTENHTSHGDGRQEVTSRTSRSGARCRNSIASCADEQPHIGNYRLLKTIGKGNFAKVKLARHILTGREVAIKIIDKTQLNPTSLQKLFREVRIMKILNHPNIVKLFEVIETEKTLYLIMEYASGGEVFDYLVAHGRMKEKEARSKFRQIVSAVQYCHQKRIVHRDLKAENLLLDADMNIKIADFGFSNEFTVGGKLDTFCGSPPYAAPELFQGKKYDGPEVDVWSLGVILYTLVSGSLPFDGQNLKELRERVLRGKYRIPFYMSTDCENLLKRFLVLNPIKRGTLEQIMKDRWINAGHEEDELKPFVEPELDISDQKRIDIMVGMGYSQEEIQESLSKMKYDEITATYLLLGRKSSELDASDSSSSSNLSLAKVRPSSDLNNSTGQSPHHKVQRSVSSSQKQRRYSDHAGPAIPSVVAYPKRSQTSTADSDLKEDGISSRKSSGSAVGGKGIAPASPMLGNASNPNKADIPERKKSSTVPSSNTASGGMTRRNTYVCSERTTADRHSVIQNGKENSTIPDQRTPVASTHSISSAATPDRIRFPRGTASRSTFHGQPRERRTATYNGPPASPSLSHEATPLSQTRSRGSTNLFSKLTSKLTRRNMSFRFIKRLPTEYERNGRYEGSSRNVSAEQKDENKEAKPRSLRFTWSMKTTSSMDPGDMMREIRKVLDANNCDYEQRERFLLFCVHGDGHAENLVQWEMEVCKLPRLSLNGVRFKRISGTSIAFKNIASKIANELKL
Chain of Ribosomal protein S6 kinase alpha-3 (P51812 whole entry, the tested form may be a part): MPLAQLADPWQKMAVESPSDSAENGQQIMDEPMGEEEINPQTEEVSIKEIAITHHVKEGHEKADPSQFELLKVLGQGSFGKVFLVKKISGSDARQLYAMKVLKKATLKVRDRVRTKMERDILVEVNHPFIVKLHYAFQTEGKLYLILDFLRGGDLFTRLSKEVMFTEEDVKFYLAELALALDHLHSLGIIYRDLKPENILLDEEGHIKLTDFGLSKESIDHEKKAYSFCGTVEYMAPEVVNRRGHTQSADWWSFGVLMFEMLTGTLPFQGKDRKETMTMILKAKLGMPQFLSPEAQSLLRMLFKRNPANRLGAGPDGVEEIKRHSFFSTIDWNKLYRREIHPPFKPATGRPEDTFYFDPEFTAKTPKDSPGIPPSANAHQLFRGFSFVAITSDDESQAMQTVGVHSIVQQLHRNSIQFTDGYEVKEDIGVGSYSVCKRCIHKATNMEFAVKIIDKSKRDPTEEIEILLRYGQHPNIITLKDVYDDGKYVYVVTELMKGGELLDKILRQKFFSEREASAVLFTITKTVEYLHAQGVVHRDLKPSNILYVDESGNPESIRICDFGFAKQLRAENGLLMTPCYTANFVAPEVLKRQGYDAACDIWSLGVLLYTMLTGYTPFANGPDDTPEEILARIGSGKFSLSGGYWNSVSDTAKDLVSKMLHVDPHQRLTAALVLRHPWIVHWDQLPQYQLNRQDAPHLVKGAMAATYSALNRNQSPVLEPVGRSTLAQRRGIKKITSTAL
Chain of Serine/threonine-protein kinase Nek7 (Q8TDX7 whole entry, looked up): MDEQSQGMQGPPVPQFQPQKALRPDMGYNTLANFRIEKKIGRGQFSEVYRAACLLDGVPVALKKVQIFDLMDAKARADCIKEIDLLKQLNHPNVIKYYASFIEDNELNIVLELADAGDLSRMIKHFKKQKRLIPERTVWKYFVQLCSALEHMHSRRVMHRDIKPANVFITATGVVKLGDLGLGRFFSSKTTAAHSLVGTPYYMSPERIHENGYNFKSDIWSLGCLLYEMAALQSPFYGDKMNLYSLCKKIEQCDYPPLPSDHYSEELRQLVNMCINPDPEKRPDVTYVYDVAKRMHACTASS
Chain of Dual specificity mitogen-activated protein kinase kinase 6 (P52564 whole entry): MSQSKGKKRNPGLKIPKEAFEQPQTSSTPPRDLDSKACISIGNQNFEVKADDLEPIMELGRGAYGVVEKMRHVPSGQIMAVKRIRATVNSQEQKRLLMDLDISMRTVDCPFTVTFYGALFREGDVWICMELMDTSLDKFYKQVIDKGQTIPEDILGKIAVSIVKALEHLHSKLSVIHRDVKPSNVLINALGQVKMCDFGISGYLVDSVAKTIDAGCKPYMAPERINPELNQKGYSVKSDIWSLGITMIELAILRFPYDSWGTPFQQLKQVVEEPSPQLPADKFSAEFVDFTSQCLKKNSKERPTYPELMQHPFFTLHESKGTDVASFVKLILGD
Chain of Mitogen-activated protein kinase kinase kinase 11 (Q16584 whole entry, looked up): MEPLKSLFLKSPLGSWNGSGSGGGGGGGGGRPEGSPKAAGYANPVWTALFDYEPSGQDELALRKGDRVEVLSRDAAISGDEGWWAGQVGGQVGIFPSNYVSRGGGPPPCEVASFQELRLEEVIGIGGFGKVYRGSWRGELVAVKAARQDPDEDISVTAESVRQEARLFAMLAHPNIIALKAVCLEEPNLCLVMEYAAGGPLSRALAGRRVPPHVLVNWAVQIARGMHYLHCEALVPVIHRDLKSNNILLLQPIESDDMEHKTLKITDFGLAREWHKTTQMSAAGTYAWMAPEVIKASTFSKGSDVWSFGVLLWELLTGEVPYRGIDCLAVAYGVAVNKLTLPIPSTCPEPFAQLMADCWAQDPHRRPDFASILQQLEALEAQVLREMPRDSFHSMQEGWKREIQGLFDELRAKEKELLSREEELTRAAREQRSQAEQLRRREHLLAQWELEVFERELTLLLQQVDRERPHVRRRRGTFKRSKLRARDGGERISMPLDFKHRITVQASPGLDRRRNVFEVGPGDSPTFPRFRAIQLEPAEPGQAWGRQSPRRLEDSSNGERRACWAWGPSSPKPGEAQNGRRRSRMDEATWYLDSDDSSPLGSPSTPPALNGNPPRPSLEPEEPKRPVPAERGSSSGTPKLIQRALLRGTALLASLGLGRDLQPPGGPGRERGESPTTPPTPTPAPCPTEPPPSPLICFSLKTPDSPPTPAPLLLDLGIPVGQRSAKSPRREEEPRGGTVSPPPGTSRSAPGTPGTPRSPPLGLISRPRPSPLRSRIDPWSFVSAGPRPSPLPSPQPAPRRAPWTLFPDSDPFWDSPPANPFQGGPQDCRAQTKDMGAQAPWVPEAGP

CCOc1cc(N2CCC(O)CC2)ccc1Nc1ncc2c(n1)N(C)c1ccccc1C(=O)N2C
IC50 (Ephrin type-B receptor 4): > 50 µM | IC50 [1]: > 50 µM | IC50 [2]: > 50 µM | IC50 [3]: > 50 µM | CL/F [4]: 26 mL/min/kg | inhibition [5]: 4.5% | inhibition [6]: -2.3% | inhibition [7]: -9.5% | inhibition [8]: 4.8% | inhibition [9]: 52.2% | inhibition [10]: 0.1% | inhibition [11]: -7.8% | inhibition [12]: 17.4%
